Published values pooled from the literature.
Converted amounts (≈) assume the structure as drawn.
Organism: Candida albicans

C[C@@H]1[C@H](O)[C@@H](C)/C=C/C=C/C=C/C=C/C=C/C=C/C=C/[C@H](O[C@@H]2O[C@H](C)[C@@H](O)[C@H](N)[C@@H]2O)C[C@@H]2O[C@](O)(C[C@@H](O)C[C@@H](O)[C@H](O)CC[C@@H](O)C[C@@H](O)CC(=O)O[C@H]1C)C[C@H](O)[C@H]2C(=O)O
inhibition zone (microbial growth; 1000 µg/mL): 21 mm

Clc1ccccc1C(c1ccccc1)(c1ccccc1)n1ccnc1
inhibition zone (microbial growth; disc diffusion; 100 µg/mL): 21 mm

CCCCCCCOc1c(OC)cc(NC(C)CCCN)c2nc(C(C)(C)C)ccc12 (stereo not shown)
MFC (microbial killing; ATCC90028): 10 µg/mL (≈ 23.3 µM)

Cc1cc(N)c2ccccc2[n+]1CCCCCCCCCC[n+]1c(C)cc(N)c2ccccc21
inhibition zone (microbial growth; disc diffusion; 50 µg/disc): 13 mm

C[C@@H]1[C@H](O)[C@@H](C)/C=C/C=C/C=C/C=C/C=C/C=C/C=C/[C@H](O[C@@H]2O[C@H](C)[C@@H](O)[C@H](N)[C@@H]2O)C[C@@H]2O[C@](O)(C[C@@H](O)C[C@@H](O)[C@H](O)CC[C@@H](O)C[C@@H](O)CC(=O)O[C@H]1C)C[C@H](O)[C@H]2C(=O)O
IC50 (microbial growth; ATCC90028): 0.25 µg/mL (≈ 0.271 µM)

C[C@@H]1[C@H](O)[C@@H](C)/C=C/C=C/C=C/C=C/C=C/C=C/C=C/[C@H](O[C@@H]2O[C@H](C)[C@@H](O)[C@H](N)[C@@H]2O)C[C@@H]2O[C@](O)(C[C@@H](O)C[C@@H](O)[C@H](O)CC[C@@H](O)C[C@@H](O)CC(=O)O[C@H]1C)C[C@H](O)[C@H]2C(=O)O
MFC (microbial killing; ATCC90028): 2.5 µg/mL (≈ 2.71 µM)

C[C@@H]1[C@H](O)[C@@H](C)/C=C/C=C/C=C/C=C/C=C/C=C/C=C/[C@H](O[C@@H]2O[C@H](C)[C@@H](O)[C@H](N)[C@@H]2O)C[C@@H]2O[C@](O)(C[C@@H](O)C[C@@H](O)[C@H](O)CC[C@@H](O)C[C@@H](O)CC(=O)O[C@H]1C)C[C@H](O)[C@H]2C(=O)O
inhibition zone (microbial growth; disc diffusion; 35 µg/disc): 11 mm

O=C(O)c1cn(C2CC2)c2cc(N3CCNCC3)c(F)cc2c1=O
MIC (microbial growth; broth dilution): 12.5 µM

C#CCCCCCCCCC=CCC(O)CC(O)CO (stereo not shown)
IC50 (microbial growth; broth dilution; ATCC90028): > 8 µg/mL

O=C(CCCCCCCCCC[P+](c1ccccc1)(c1ccccc1)c1ccccc1)Nc1ccc(O)c(O)c1.[Br-]
MIC (microbial growth; broth dilution; ATCC90028; 24 h): 32 µg/mL

C#CCCCCCCCCCCCC(O)CC(O)CO (stereo not shown)
IC50 (microbial growth; broth dilution; ATCC90028): > 200 µg/mL

C[C@@H]1[C@H](O)[C@@H](C)/C=C/C=C/C=C/C=C/C=C/C=C/C=C/[C@H](O[C@@H]2O[C@H](C)[C@@H](O)[C@H](N)[C@@H]2O)C[C@@H]2O[C@](O)(C[C@@H](O)C[C@@H](O)[C@H](O)CC[C@@H](O)C[C@@H](O)CC(=O)O[C@H]1C)C[C@H](O)[C@H]2C(=O)O
IC50 (microbial growth; broth dilution; ATCC90028): 0.26 µg/mL (≈ 0.281 µM)

O=C(Cc1cc(O)c(O)c(O)c1)NCCCCCCCC[P+](c1ccccc1)(c1ccccc1)c1ccccc1.[Br-]
MIC (microbial growth; broth dilution; ATCC90028; 24 h): > 32 µg/mL
